Experimental data as given in ChEMBL document CHEMBL3297713, “Discovery, optimization, and biological evaluation of 5-(2-(trifluoromethyl)phenyl)indazoles as a novel class of transient receptor potential A1 (TRPA1) antagonists” (J Med Chem, 2014).

What was measured:
[1] = target: Transient receptor potential cation channel subfamily A member 1 (Rattus norvegicus, UniProt Q6RI86); test: (§1) Antagonist activity at rat TRPA1 expressed in CHO-TREX cells assessed as inhibition of cinnamaldehyde-induced calcium flux incubated 10 mins prior to cinnamaldehyde addition by FLIPR assay relative to control; format: cell-based
Procedure, shortened: (§2)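 TRPA1-expressing CHO-TREX cells, channel expression induced with tetracycline (0.5 µg/mL human, 1 µg/mL mouse or rat). Cells loaded with Fluo4-AM for 90 min at room temperature, washed, then test agent added in HBSS/20 mM HEPES/2.5 mM probenecid/0.1% BSA. Agonist added 10 min later at EC80: human cinnamaldehyde 30 µM, AITC 2.5 µM, dibenzoxazepine-carboxamide 5 nM; rat and mouse cinnamaldehyde 40 µM. FLIPR calcium flux; mean of triplicates fitted to sigmoidal dose-response curves.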

[2] = target: Transient receptor potential cation channel subfamily A member 1 (Rattus norvegicus) (UniProt Q6RI86); test: as §1; format: cell-based; set-up: concentration or dose not given beside the values; procedure, shortened: as §2
[3] = Cmax in Wistar rat at 10 mg/kg, po; format: ADME, organism-based; set-up: dose 10 mg/kg, route oral; conditions: in vivo
Procedure, shortened: (§3)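 Male Wistar rats dosed orally at 10 mg/kg as a suspension in 0.5% methylcellulose/0.5% Tween80.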

[4] = target: Transient receptor potential cation channel subfamily V member 1 (Homo sapiens, UniProt Q8NER1); test: Antagonist activity at human TRPV1 expressed in CHOK1 cells assessed as inhibition of capsaicin-induced calcium flux incubated 10 mins prior to capsaicin addition by FLIPR assay relative to control; format: cell-based, CHO-K1
[5] = Half life in Wistar rat at 1 mg/kg, iv; format: ADME, organism-based; set-up: dose 1 mg/kg, route intravenous; conditions: in vivo
Procedure, shortened: (§4)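 Wistar rats given 1 mg/kg i.v. as a solution in 75% PEG200/25% D5W.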

[6] = Volume of distribution at steady state in Wistar rat at 1 mg/kg, iv; format: ADME, organism-based; set-up: dose 1 mg/kg, route intravenous; conditions: in vivo, read-out: Vdss; procedure, shortened: as §4
CHO-K1 [7] = test: Selectivity ratio of IC50 for human TRPV1 expressed in CHOK1 cells to IC50 for human TRPA1 expressed in CHO-TREX cells; format: cell-based
Procedure, shortened: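 Stable hTRPV1 CHO-K1 and tetracycline-induced (0.5 µg/mL) hTRPA1 CHO-TREX cells were loaded with Fluo4-AM for 90 min at room temperature and read on FLIPR. Antagonist preincubation was 10 min before EC80 agonist: capsaicin 40 nM (TRPV1); cinnamaldehyde 30 µM, AITC 2.5 µM or dibenzoxazepine carboxamide 5 nM (TRPA1). Buffer contained probenecid and BSA. IC50s were fitted from triplicate means of max−min calcium signal.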

[8] = target: T1, Transient receptor potential cation channel subfamily A member 1 (Homo sapiens, UniProt O75762); test: Antagonist activity at human TRPA1 expressed in CHO-TREX cells assessed as inhibition of cinnamaldehyde-induced calcium flux incubated 10 mins prior to cinnamaldehyde addition by FLIPR assay relative to control; format: cell-based; procedure, shortened: as §2
CHO-K1 [9] = test: Selectivity ratio of IC50 for human TRPM8 expressed in CHOK1 cells to IC50 for human TRPA1 expressed in CHO-TREX cells; format: cell-based
Procedure, shortened: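 FLIPR calcium-flux antagonist assays with Fluo4-AM loading (90 min, room temperature) in HBSS/20 mM HEPES/2.5 mM probenecid/0.1% BSA. Compound added 10 min before agonist at EC80: 40 µM menthol for CHO-K1 hTRPM8; for tetracycline-induced (0.5 µg/mL) CHO-TREX hTRPA1, 30 µM cinnamaldehyde, 2.5 µM AITC or 5 nM dibenzoxazepine carboxamide. Response is maximum minus minimum. IC50s come from sigmoidal fits of triplicate means.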

[10] = target: T2, Transient receptor potential cation channel subfamily V member 3 (Homo sapiens, UniProt Q8NET8); test: (§5) Antagonist activity at human TRPV3 expressed in CHOK1 cells assessed as inhibition of 2-APB-induced calcium flux incubated 10 mins prior to 2-APB addition by FLIPR assay relative to control; format: cell-based, CHO-K1
T2 sequence (Q8NET8 whole entry): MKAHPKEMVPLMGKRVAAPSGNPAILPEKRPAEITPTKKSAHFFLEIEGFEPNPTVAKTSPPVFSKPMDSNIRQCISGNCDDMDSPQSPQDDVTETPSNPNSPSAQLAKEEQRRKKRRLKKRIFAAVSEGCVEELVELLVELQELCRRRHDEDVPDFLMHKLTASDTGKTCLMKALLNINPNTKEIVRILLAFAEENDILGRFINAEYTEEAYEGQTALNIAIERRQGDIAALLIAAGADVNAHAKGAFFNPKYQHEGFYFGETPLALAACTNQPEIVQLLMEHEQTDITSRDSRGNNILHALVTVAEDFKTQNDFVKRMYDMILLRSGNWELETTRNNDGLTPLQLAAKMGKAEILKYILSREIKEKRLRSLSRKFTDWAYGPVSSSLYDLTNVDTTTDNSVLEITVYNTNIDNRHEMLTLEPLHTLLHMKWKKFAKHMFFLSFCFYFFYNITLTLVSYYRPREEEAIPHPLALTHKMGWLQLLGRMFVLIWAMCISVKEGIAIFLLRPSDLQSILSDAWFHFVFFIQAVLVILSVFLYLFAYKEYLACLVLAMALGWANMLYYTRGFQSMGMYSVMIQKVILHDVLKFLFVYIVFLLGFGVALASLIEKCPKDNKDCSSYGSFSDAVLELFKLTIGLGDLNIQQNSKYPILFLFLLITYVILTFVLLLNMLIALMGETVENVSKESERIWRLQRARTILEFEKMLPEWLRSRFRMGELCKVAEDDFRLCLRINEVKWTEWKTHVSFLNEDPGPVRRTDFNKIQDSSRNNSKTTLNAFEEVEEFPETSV

[11] = target: T3, Transient receptor potential cation channel subfamily V member 3 (Homo sapiens) (UniProt Q8NET8); test: as §5; format: cell-based; set-up: concentration or dose not given beside the values; conditions: CHO-K1
T3 sequence (whole entry): T2 sequence (Q8NET8 whole entry)

[12] = Clearance in Wistar rat at 1 mg/kg, iv; format: ADME, organism-based; set-up: dose 1 mg/kg, route intravenous; conditions: in vivo; procedure, shortened: as §4
[13] = Tmax in Wistar rat at 10 mg/kg, po; format: ADME, organism-based; set-up: dose 10 mg/kg, route oral; conditions: in vivo; procedure, shortened: as §3
CHO-K1 [14] = test: Selectivity ratio of IC50 for human TRPV3 expressed in CHOK1 cells to IC50 for human TRPA1 expressed in CHO-TREX cells; format: cell-based
Procedure, shortened: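 Calcium influx was measured by FLIPR in Fluo4-AM-loaded cells: hTRPV3 CHO-K1 challenged with 40 µM 2-APB, and hTRPA1 CHO-TREX (0.5 µg/mL tetracycline) challenged with 30 µM cinnamaldehyde, 2.5 µM AITC or 5 nM dibenzoxazepine carboxamide, all at EC80. Compounds were added 10 min ahead of agonist in HEPES-buffered HBSS with probenecid. Sigmoidal curves were fitted to triplicate means.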

[15] = target: Transient receptor potential cation channel subfamily M member 8 (Homo sapiens, UniProt Q7Z2W7); test: Antagonist activity at human TRPM8 expressed in CHOK1 cells assessed as inhibition of menthol-induced calcium flux incubated 10 mins prior to menthol addition by FLIPR assay relative to control; format: cell-based, CHO-K1
[16] = target: Transient receptor potential cation channel subfamily A member 1 (Mus musculus) (UniProt Q8BLA8); test: (§6) Antagonist activity at mouse TRPA1 expressed in CHO-TREX cells assessed as inhibition of cinnamaldehyde-induced calcium flux incubated 10 mins prior to cinnamaldehyde addition by FLIPR assay relative to control; format: cell-based; set-up: concentration or dose not given beside the values; procedure, shortened: as §2
[17] = target: Transient receptor potential cation channel subfamily A member 1 (Mus musculus, UniProt Q8BLA8); test: as §6; format: cell-based; procedure, shortened: as §2
[18] = Oral bioavailability in Wistar rat at 10 mg/kg; format: ADME, organism-based; conditions: in vivo; procedure, shortened: as §3
[19] = AUC in Wistar rat at 10 mg/kg, po; format: ADME, organism-based; set-up: dose 10 mg/kg, route oral; conditions: plasma; procedure, shortened: as §3
[20] = target: T1, Transient receptor potential cation channel subfamily A member 1; test: Antagonist activity at TRPA1 (unknown origin)
Procedure, shortened: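 TRPA1 expressed in CHO-TREX cells, induced with tetracycline (0.5 µg/mL for human, 1 µg/mL for mouse or rat). Cells loaded with Fluo4-AM for 90 min at room temperature, then washed. Antagonist added 10 min before an EC80 agonist in HBSS/20 mM HEPES, 2.5 mM probenecid, 0.1% BSA. Calcium flux read by FLIPR. IC50 taken from sigmoidal curves of triplicate means.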

T1 sequence (O75762 whole entry): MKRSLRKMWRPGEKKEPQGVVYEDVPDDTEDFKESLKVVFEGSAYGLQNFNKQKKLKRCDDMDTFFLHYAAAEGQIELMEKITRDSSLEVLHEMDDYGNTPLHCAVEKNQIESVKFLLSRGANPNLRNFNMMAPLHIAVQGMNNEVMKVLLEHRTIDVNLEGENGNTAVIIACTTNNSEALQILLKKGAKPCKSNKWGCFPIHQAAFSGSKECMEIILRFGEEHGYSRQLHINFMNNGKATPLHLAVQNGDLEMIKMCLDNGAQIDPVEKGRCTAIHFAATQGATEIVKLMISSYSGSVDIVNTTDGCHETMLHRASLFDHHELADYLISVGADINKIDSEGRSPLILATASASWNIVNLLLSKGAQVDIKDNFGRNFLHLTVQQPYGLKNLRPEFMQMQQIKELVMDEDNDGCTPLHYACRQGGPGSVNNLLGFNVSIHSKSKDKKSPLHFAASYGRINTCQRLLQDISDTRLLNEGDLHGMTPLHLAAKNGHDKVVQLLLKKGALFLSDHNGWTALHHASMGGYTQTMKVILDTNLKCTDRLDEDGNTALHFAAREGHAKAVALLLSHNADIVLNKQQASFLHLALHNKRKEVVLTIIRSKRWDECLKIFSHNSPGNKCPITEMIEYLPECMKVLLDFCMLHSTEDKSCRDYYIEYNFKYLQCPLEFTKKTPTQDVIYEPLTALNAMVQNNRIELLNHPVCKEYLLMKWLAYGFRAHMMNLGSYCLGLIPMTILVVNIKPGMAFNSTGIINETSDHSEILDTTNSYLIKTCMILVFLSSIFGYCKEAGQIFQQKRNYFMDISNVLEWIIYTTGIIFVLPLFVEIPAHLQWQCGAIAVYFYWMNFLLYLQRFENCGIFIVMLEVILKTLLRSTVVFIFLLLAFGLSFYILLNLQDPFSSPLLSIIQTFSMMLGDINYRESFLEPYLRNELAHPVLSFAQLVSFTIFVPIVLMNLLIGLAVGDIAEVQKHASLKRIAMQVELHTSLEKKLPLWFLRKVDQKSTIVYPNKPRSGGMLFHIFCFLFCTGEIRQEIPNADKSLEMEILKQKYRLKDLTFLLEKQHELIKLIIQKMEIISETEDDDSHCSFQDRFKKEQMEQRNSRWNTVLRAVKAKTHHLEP
Transient receptor potential cation channel subfamily V member 1, sequence (Q8NER1 whole entry): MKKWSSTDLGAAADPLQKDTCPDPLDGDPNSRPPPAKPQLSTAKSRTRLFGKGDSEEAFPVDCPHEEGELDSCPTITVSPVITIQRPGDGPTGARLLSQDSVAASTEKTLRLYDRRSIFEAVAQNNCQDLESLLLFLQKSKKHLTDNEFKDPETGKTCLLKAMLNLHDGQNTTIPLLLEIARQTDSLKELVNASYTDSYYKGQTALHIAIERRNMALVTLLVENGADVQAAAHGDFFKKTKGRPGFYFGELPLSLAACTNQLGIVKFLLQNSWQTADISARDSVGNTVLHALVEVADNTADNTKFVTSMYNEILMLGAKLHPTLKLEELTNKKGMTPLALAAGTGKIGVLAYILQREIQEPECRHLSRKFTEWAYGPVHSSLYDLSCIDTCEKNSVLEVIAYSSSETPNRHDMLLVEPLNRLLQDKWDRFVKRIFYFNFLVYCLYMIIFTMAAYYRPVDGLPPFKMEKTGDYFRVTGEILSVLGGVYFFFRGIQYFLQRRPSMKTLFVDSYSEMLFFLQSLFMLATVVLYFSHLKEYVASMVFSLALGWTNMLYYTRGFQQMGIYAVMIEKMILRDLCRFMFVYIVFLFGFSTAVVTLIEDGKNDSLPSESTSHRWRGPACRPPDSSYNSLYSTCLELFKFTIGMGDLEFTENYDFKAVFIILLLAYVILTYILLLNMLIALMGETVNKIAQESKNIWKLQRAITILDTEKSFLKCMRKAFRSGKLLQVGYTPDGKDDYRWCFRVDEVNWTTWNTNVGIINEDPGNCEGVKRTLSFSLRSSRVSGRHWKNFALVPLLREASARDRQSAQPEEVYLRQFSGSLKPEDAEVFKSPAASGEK
Transient receptor potential cation channel subfamily A member 1 (Mus musculus), sequence (Q8BLA8 whole entry): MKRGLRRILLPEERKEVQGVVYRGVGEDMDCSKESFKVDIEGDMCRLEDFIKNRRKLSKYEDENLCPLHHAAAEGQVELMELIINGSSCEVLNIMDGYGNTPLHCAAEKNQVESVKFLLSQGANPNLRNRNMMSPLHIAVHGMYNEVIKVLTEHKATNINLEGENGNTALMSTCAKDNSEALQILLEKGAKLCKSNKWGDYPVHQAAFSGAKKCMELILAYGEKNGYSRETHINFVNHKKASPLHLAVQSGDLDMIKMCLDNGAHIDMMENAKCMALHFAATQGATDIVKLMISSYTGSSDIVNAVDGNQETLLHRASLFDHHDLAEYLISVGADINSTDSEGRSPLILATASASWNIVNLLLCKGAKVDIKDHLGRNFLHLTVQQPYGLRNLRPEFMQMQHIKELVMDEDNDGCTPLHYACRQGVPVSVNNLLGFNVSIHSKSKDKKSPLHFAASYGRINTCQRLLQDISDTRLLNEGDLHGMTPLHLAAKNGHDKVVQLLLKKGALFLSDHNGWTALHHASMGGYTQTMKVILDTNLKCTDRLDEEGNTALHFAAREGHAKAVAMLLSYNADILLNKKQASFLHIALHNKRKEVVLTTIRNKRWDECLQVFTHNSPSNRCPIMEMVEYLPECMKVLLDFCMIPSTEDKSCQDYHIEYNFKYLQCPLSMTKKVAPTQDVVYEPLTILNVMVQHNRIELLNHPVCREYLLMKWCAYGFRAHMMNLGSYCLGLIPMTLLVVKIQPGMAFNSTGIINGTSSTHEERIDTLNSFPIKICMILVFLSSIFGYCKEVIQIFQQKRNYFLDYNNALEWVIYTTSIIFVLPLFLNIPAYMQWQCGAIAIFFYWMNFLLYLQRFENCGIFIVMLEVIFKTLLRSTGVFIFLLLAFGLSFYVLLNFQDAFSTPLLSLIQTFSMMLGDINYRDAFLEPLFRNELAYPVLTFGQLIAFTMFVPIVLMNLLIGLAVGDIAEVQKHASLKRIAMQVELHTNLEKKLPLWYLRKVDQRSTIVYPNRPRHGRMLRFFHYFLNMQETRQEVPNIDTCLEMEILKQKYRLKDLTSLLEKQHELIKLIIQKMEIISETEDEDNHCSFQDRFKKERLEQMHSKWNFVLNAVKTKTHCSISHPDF
Transient receptor potential cation channel subfamily A member 1 (Mus musculus, UniProt Q8BLA8), sequence (Q8BLA8 whole entry): as above
Transient receptor potential cation channel subfamily A member 1 (Rattus norvegicus, UniProt Q6RI86), sequence (Q6RI86 whole entry): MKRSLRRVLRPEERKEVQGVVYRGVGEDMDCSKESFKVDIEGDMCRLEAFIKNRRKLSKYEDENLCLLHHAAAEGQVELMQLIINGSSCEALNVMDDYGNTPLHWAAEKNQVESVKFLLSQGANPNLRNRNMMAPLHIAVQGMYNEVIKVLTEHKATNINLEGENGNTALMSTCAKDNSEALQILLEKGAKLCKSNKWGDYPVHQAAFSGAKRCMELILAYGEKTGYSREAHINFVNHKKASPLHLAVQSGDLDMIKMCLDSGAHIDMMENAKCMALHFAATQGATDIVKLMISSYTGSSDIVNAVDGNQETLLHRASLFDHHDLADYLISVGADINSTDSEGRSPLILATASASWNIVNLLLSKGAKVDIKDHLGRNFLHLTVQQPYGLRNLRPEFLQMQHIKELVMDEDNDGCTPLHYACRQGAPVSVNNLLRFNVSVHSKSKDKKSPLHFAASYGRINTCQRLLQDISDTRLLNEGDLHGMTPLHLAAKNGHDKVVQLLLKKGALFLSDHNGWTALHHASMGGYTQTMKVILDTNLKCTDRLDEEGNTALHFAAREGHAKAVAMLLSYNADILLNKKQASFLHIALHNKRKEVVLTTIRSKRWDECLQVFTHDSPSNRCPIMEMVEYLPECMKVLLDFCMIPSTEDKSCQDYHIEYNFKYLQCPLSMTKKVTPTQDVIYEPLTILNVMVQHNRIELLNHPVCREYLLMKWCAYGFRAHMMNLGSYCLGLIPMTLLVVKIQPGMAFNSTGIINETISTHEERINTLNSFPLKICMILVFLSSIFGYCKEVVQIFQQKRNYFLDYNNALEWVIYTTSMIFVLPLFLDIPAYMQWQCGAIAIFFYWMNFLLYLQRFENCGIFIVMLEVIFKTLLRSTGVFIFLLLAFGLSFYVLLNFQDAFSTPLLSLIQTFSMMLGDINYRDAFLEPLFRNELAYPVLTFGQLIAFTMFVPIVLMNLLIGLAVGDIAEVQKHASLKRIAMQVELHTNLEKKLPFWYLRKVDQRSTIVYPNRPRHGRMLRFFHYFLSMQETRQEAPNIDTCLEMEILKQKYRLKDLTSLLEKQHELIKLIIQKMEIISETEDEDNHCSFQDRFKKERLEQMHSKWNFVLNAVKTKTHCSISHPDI
Transient receptor potential cation channel subfamily A member 1 (Rattus norvegicus), sequence (Q6RI86 whole entry): as above

`COc1cc2[nH]ncc2cc1-c1ccccc1C(F)(F)F` gave an IC50 [1] of 99 nM, an inhibition [2] of 99% and a Cmax [3] of 2000 nM. For the same compound, the IC50 [4] was greater than 30 µM, the inhibition ([4]; CHO-K1) was 35% and the half-life [5] was 396 min. It also gave a Vd [6] of 3.6 L/kg, a Ratio IC50 (CHO-K1 [7]) greater than 100 and an IC50 [8] of 26 nM. For the same compound, the inhibition [8] was 98%, the Ratio IC50 (CHO-K1 [9]) was greater than 100 and the IC50 [10] was greater than 30 µM. It also gave an inhibition [11] of 35%, a clearance [12] of 35.5 mL/min/kg and a Tmax [13] of 48 min. It also gave a Ratio IC50 (CHO-K1 [14]) greater than 100, an IC50 [15] of 10.9 µM and an inhibition ([15]; CHO-K1) of 100%. For the same compound, the inhibition [16] was 100%, the IC50 [17] was 161 nM and the bioavailability [18] was 50%. It also gave an AUC [19] of 8.2 µM·h.

With `CC(C)c1ccc(NC(=O)Cn2cnc3c2c(=O)n(C)c(=O)n3C)cc1` the IC50 [20] was 2300 nM.
